Source: publication PMC2883079 (European Journal of Immunology, 2009)
Where “and” joins values, the source holds several entries; their conditions need not be identical. Equal entries are not always repeated. Where two headings read alike, the source gives them in different places. No end group written: not given here.

Experiments:
mature DC (mDC) = experiment: Chemotaxis assay, LPS-matured DC; format: cell-based, mouse; conditions: DC matured 24 h with 100 ng/mL E. coli LPS; 1.5 h
In short: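 Mouse tibia/femur marrow at 3.75×10^5 cells/mL with GM-CSF supernatant (5%, 500 U/mL), refed day 3. Day 6 cultures then had LPS for 24 h. Phenotyped by flow for CD11c/MHC II, CD86, CD54, Gr1 and B220. 48-well chamber, 1.5 h, RPMI/1% BSA, cells at 5×10^5 per mL. CCL19 positive control. Three ×400 fields per well, triplicate wells, SD over nine counts, one-tailed t-test.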

[1] = system: immature DC (iDC), bone marrow-derived, 7 days in GM-CSF; experiment: Chemotaxis assay, iDC cultured in GM-CSF for 7 days; format: cell-based, mouse
In short: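 Mouse tibia/femur marrow cells were seeded at 3.75×10^5/mL in complete medium with 5% (500 U/mL) GM-CSF supernatant, refed on day 3. Loosely adherent cells were harvested on day 6 or day 7. Migration ran 1.5 h in 48-well chambers, cells at 5×10^5/mL in RPMI 1640/1% BSA, with CCL20 as positive control. Three ×400 fields were counted per triplicate well. MI = migrated cells at optimal peptide / control medium. One-tailed t-test, p<0.05.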

CD4 T cells = experiment: Chemotaxis of CD4 T cells; format: cell-based; conditions: species of cells not stated
In short: (§1)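 In 48-well chemotaxis chambers, cells migrated for 4 h. Human CD4+ cells came from Ficoll–Paque mononuclear cells of donor blood or bone marrow, with CCL20 as positive control. Mouse cells were splenic CD4+ from magnetic positive selection, CD4/CD3-stained, with CXCL12a as control. Cells were at 5×10^5/mL in RPMI 1640/1% BSA, the medium also used to dilute peptides. Three ×400 fields were counted per triplicate well. MI = migrated cells at optimal concentration / peptide-free control. One-tailed t-test.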

Antimicrobial activity = format: cell-based; conditions: data not shown
[2] = system: immature DC (iDC), bone marrow-derived, 6 days in GM-CSF; experiment: Chemotaxis assay, iDC cultured in GM-CSF for 6 days; format: cell-based, mouse; conditions: 1.5 h
[3] = system: HEK293 cells expressing human CCR6; experiment: Chemotaxis assay, HEK293 cells expressing human CCR6; format: cell-based; conditions: HEK293 cells overexpressing human CCR6, 5 h
In short: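 48-well chemotaxis chamber, 5 h. Cells at 5×10^5 per mL in RPMI 1640 with 1% BSA, which also served as diluent and no-peptide control. CCL20 positive control. Migrated cells counted in three random ×400 fields per well, triplicate wells, as mean per field. MI = count at optimal concentration / control count. One-tailed Student's t-test. Representative of at least three experiments.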

mouse CD4^+ T cells = experiment: Chemotaxis assay, mouse CD4+ T cells; format: cell-based; conditions: 4 h
In short: as §1

[4] = cited from earlier work
human CD4^+ T cells = experiment: Chemotaxis assay, human CD4+ T cells; format: cell-based; conditions: for optimal concentration for chemotaxis / migratory index (MI): 4 h; for migratory index (MI): at optimal concentration
In short: as §1

neutrophils = experiment: Chemotaxis assay, peritoneal neutrophils; format: cell-based, mouse; conditions: at least 90% pure, positive control at 45 ng/mL
In short: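 Mouse peritoneal neutrophils, identified by morphology and at least 90% pure. Tested in 48-well chemotaxis chambers with N-formylmethionyl leucyl phenylalanine as positive control and RPMI 1640/1% BSA as medium and no-peptide control. Cells at 5×10^5 per mL. Migrated cells counted in three random ×400 fields per well in triplicate wells. Reported as mean per field. One-tailed Student's t-test.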

[5] = d7iDC, at peak peptide concentration, 1.5 h
[6] = d6iDC, p<0.05 vs control medium

Row | Molecule | migration of mDC (result in words) (mature DC (mDC)) | chemoattraction of CCR6-expressing cells (result in words) [3] | optimal / only significant concentration for chemotaxis (mouse CD4^+ T cells) | optimal concentration for chemotaxis (human CD4^+ T cells) | migratory index (MI) (human CD4^+ T cells) | further results
1 | ELDHCHTNGGYCVRAICPPSARRPGSCFPEKNPCCKYMK (also: bicyclic or more (positions not given here)) [Defb2] | do not show significant migration | – | – | – | – | migration of d7iDC (result in words) ([1]; all concentrations tested, p<0.05 vs control): statistically significant migration; migratory index (MI) [1, 5]: 3.0; chemoattraction of CD4 T cells (result in words) (CD4 T cells): attracting CD4 T cells
2 | EPVSCIRNGGICQYRCIGLRHKIGTCGSPFKCCK (also: bicyclic or more (positions not given here)) [Defb8] | – | neither Defr1 nor the six cysteine allele Defb8, can chemoattract these cells | – | – | – | antimicrobial activity (result in words) (Antimicrobial activity): much reduced antimicrobial activity compared with Defr1; migration of iDC (result in words) ([2]; iDC, days of culture not stated (Fig. 4A)): can chemoattract iDC
3 | DPVTYIRNGGICQYRCIGLRHKIGTCGSPFKCCK (disulfide (positions not given here)) [Defr1] | do not show significant migration | neither Defr1 nor the six cysteine allele Defb8, can chemoattract these cells | 10 ng/mL | 10 ng/mL | 8 and 9 | peptide concentration giving peak migration ([2]; d6iDC): 10 ng/mL; peptide concentration giving peak migration ([1]; d7iDC, 1.5 h): 1 ng/mL; migratory index (MI) [1, 5]: ~3.5; migratory index (MI) ([1]; d7iDC, peptide at 0.1 ng/mL, p<0.05): 2.5; migratory index (MI) (mouse CD4^+ T cells; at optimal concentration): 2.5; antimicrobial activity (result in words) [4]: potent antimicrobial activity; chemoattraction of CD4 T cells (result in words) (CD4 T cells): attracting CD4 T cells; activity relative to Defr1 Y5C and Defr1-1c^V (peak concentration) (human CD4^+ T cells): tenfold more active
4 | CCL20: recognised chemokine ligand for the CCR6 receptor, positive control [reference compound] | – | can chemoattract these cells | – | – | – | –
5 | DPVTCIRNGGICQYRCIGLRHKIGTCGSPFKCCK (also: bicyclic or more (positions not given here)) [Defr1-Y5C] | Neither peptide could induce migration | unable to chemoattract these cells | 100 ng/mL | 100 ng/mL | 5.5 | migration of iDC (result in words) [2, 6]: Neither peptide could induce migration; antimicrobial activity (result in words) [4]: poor antimicrobial activity
6 | N-formylmethionyl leucyl phenyalanine | – | – | – | – | – | migration of neutrophils (result in words) (neutrophils): significant migration
7 | DPVTYIRNGGIAQYRAIGLRHKIGTAGSPFKCAK (disulfide (positions not given here)) [Defr1-1c^V] | Neither peptide could induce migration | unable to chemoattract these cells | 100 ng/mL | 100 ng/mL | 5.5 | migration of iDC (result in words) [2, 6]: Neither peptide could induce migration
8 | CCL19: chemokine, positive control for mDC migration (protein, UniProt Q99731 22-98, looked up) C-C motif chemokine 19: GTNDAEDCCLSVTQKPIPGYIVRNFHYLLIKDGCRVPAVVFTTLRGRQLCAPPDQPWVERIIQRLQRTSAKMKRRSS | statistically significant migration | – | – | – | – | –
